Consider two compounds from ChEMBL document CHEMBL4406821, “Novel dual inhibitors targeting CDK4 and VEGFR2 synergistically suppressed cancer progression and angiogenesis” (Eur J Med Chem, 2019).

The source made the active and inactive calls. The calls are words filed in the database; no cut-off is given here.

Data set [1] deals with T47D. The experiment in a line: Induction of apoptosis in human T47D cells at 40 nM incubated for 48 hrs by annexin V FITC and propidium iodide staining based flow cytometry. The class given is functional, cell-based. The method, boiled down:
(§1)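 Annexin V-FITC/PI double staining with flow-cytometric readout. MDA-MB-231, T-47D, SiHa and HeLa cells were treated with graded concentrations for 48 h. MDA-MB-231 and T-47D were grown in DMEM and SiHa in 1640 medium, each with 10% FBS and 1% penicillin/streptomycin at 37°C under 5% CO2. Early- and late-stage apoptotic fractions were scored.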

Data set [2] deals with NUAK family SNF1-like kinase 1 (Homo sapiens) (UniProt O60285). The experiment in a line: Inhibition of recombinant human ARK5 (2 to end residues) at 1 uM using KKKVSRSGLYRSP as substrate incubated for 40 mins in presence of [gamma-33P]-ATP by scintillation counting method relative to control. The method, boiled down:
(§2)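 Kinase panel profiling at 1 μM performed by Eurofins KinaseProfiler; percent inhibition reported as mean of two independent experiments.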

In data set [3] the target is Protein-tyrosine kinase 6 (Homo sapiens) (UniProt Q13882). The experiment in a line: Inhibition of recombinant full length human BRK at 1 uM using poly(Glu, Tyr) 4:1 as substrate incubated for 40 mins in presence of [gamma-33P]-ATP by scintillation counting method relative to control. Summed up: as §2
The target of data set [4] is Macrophage-stimulating protein receptor (Homo sapiens) (UniProt Q04912). The experiment in a line: Inhibition of recombinant human RON (983 to end residues) at 1 uM using GGMEDIYFEFMGGKKK as substrate incubated for 40 mins in presence of [gamma-33P]-ATP by scintillation counting method relative to control.
For data set [5], the target named is Activin receptor type-1-like (Homo sapiens) (UniProt P37023). The experiment in a line: Inhibition of recombinant human ALK1 (142 to end residues) at 1 uM using casein as substrate incubated for 40 mins in presence of [gamma-33P]-ATP by scintillation counting method relative to control. The method, boiled down:
as §2

Data set [6] addresses Serine/threonine-protein kinase VRK2 (Homo sapiens) (UniProt Q86Y07). The experiment in a line: Inhibition of recombinant human VRK2 (1 to 336 residues) at 1 uM using casein as substrate incubated for 40 mins in presence of [gamma-33P]-ATP by scintillation counting method relative to control. The method, boiled down:
(§3)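 Tested at a single 1 uM in an outsourced commercial kinase-profiling panel, read as percent inhibition. Each value is the mean of two independent experiments.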

Data set [7] deals with Mast/stem cell growth factor receptor Kit (Homo sapiens), P10721 [V560G]. The experiment in a line: Inhibition of recombinant human cKIT V560G mutant (544 to end residues) at 1 uM using GGMEDIYFEFMGG as substrate incubated for 40 mins in presence of [gamma-33P]-ATP by scintillation counting method relative to control. Summed up:
as §3

For data set [8], the system named is PI3-kinase p110-alpha/p85-alpha (Homo sapiens), P27986+P42336 [E542K]. The experiment in a line: Inhibition of recombinant human full length PI3K p110alpha/p85alpha E542K mutant at 1 uM using phosphatidylinositol 4,5-bisphosphate as substrate incubated for 40 mins in presence of [gamma-33P]-ATP by scintillation counting method relative to control. The class given is protein-complex assay.

The target of data set [9] is Serine/threonine-protein kinase D1 (Homo sapiens) (UniProt Q15139). The experiment in a line: Inhibition of recombinant human full length PKCmu at 1 uM using KKLNRTLSVA as substrate incubated for 40 mins in presence of [gamma-33P]-ATP by scintillation counting method relative to control.
Data set [10] concerns the target Tyrosine-protein kinase BTK (Homo sapiens) (UniProt Q06187). The experiment in a line: Inhibition of recombinant full length human BTK at 1 uM using LSNLYHQGKFLQT as substrate incubated for 40 mins in presence of [gamma-33P]-ATP by scintillation counting method relative to control. Summed up: as §3
In data set [11] the target is G protein-coupled receptor kinase 3 (Homo sapiens) (UniProt P35626). The experiment in a line: Inhibition of recombinant human full length GRK3 at 1 uM using casein as substrate incubated for 40 mins in presence of [gamma-33P]-ATP by scintillation counting method relative to control.
The target of data set [12] is Serine/threonine-protein kinase BRSK1 (Homo sapiens) (UniProt Q8TDC3). The experiment in a line: Inhibition of recombinant human BRSK1 (2 to end residues) at 1 uM using KKKVSRSGLYRSP as substrate incubated for 40 mins in presence of [gamma-33P]-ATP by scintillation counting method relative to control. Summed up: as §2
In data set [13] the target is Serine/threonine-protein kinase tousled-like 1 (Homo sapiens) (UniProt Q9UKI8). The experiment in a line: Inhibition of recombinant human full length TLK1 at 1 uM using casein as substrate incubated for 40 mins in presence of [gamma-33P]-ATP by scintillation counting method relative to control.
Data set [14] concerns the target Fibroblast growth factor receptor 1 (Homo sapiens) (UniProt P11362). The experiment in a line: Inhibition of recombinant human FGFR1 (456 to 765 residues) at 1 uM using KKKSPGEYVNIEFG as substrate incubated for 40 mins in presence of [gamma-33P]-ATP by scintillation counting method relative to control. Summed up: as §3
Data set [15] concerns the target Protein kinase C alpha type (Homo sapiens) (UniProt P17252). The experiment in a line: Inhibition of recombinant human full length PKCalpha at 1 uM using histone H1 as substrate incubated for 40 mins in presence of [gamma-33P]-ATP by scintillation counting method relative to control.
Data set [16] has as its target Insulin receptor (Homo sapiens) (UniProt P06213). The experiment in a line: Inhibition of recombinant human IR (1005 to 1310 residues) at 1 uM using KKKSPGEYVNIEFG as substrate incubated for 40 mins in presence of [gamma-33P]-ATP by scintillation counting method relative to control.
Data set [17] deals with T47D. The experiment in a line: Induction of apoptosis in human T47D cells assessed as increase in late apoptotic cells at 20 to 40 nM incubated for 48 hrs by annexin V FITC and propidium iodide staining based flow cytometry. The class given is functional, cell-based. Summed up:
as §1
(In general: Flow cytometry measures light scatter and fluorescence of single cells or particles in a stream.)

A short description of data set [18]: Toxicity in NOD/SCID BALB/c mouse xenografted with human SiHa cells assessed as effect on blood parameter by measuring WBC content at 40 mg/kg, po administered once two days for 4 times by hematology analyzer. As to conditions: in vivo. The class given is organism-based.
Data set [19] concerns the target Serine/threonine-protein kinase Chk1 (Homo sapiens) (UniProt O14757). The experiment in a line: Inhibition of recombinant full length human CHK1 at 1 uM using KKKVSRSGLYRSP as substrate incubated for 40 mins in presence of [gamma-33P]-ATP by scintillation counting method relative to control. Summed up:
as §2

The target in data set [20] is Ribosomal protein S6 kinase alpha-6 (Homo sapiens) (UniProt Q9UK32). The experiment in a line: Inhibition of recombinant human full length RSK4 at 1 uM using LRRASLG as substrate incubated for 40 mins in presence of [gamma-33P]-ATP by scintillation counting method relative to control.
Data set [21] is described as follows: Toxicity in NOD/SCID BALB/c mouse xenografted with human SiHa cells assessed as toxic effects in brain at 40 mg/kg, po administered for 48 hrs by hematoxylin and eosin staining method. The class given is organism-based. To be noted: in vivo.
The subject of the next data set is SiHa. The experiment in a line: Induction of apoptosis in human SiHa cells assessed as increase in early apoptotic cells at 20 to 40 nM incubated for 48 hrs by annexin V FITC and propidium iodide staining based flow cytometry. The class given is functional, cell-based. Summed up:
as §1

For orientation: inhibition means the change of the read-out against control, counted positive when it falls.

Sequence of Serine/threonine-protein kinase BRSK1 (Homo sapiens) (Q8TDC3 whole entry): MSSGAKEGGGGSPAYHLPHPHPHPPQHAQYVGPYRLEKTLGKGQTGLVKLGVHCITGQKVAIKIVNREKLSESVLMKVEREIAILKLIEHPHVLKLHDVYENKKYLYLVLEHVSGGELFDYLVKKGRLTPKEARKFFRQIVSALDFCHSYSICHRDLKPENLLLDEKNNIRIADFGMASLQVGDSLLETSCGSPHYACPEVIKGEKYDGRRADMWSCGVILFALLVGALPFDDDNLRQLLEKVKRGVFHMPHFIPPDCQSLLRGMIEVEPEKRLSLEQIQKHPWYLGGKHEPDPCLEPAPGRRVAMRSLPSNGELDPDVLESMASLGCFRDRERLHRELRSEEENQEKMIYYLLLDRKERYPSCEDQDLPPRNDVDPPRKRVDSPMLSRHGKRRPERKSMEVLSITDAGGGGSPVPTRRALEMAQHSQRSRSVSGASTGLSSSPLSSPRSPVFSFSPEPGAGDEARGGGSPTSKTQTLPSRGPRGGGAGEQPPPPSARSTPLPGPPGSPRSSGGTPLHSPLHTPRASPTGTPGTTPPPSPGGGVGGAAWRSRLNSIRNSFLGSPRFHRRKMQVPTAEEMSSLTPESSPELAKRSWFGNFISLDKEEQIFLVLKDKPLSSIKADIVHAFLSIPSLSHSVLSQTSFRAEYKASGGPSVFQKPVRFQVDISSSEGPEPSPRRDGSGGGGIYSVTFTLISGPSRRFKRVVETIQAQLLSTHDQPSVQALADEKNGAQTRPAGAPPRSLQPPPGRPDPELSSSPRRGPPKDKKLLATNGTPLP
Sequence of Serine/threonine-protein kinase tousled-like 1 (Homo sapiens) (Q9UKI8 whole entry, the tested form may be a part): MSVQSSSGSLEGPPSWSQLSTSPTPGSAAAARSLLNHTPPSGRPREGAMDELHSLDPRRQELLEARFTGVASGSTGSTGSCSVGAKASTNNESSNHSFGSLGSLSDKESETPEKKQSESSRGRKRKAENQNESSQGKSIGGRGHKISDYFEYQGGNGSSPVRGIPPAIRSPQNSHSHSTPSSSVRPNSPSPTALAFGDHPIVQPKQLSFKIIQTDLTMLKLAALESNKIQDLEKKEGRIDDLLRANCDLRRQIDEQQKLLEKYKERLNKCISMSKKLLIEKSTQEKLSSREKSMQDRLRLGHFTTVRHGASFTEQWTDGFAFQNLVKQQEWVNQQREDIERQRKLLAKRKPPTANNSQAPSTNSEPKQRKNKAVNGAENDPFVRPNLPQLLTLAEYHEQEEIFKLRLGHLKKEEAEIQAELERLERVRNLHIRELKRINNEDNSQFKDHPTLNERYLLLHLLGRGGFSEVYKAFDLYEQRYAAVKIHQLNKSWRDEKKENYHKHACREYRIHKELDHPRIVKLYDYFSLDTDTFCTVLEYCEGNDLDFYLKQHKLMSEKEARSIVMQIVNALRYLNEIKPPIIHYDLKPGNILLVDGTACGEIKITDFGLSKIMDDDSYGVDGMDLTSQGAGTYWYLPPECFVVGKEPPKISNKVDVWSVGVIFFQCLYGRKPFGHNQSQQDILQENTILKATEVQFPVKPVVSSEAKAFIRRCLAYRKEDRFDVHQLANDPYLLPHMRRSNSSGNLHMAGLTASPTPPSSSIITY
Sequence of Macrophage-stimulating protein receptor (Homo sapiens) (Q04912 25-304 limits assumed): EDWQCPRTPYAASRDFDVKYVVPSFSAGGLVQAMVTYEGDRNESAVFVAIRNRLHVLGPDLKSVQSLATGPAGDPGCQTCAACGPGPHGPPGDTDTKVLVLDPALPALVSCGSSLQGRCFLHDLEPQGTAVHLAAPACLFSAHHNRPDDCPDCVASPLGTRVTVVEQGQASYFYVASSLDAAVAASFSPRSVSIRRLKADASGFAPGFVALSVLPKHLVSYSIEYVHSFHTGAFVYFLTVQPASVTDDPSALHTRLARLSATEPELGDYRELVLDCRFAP
Sequence of Macrophage-stimulating protein receptor (Homo sapiens) (Q04912 310-1400 limits assumed): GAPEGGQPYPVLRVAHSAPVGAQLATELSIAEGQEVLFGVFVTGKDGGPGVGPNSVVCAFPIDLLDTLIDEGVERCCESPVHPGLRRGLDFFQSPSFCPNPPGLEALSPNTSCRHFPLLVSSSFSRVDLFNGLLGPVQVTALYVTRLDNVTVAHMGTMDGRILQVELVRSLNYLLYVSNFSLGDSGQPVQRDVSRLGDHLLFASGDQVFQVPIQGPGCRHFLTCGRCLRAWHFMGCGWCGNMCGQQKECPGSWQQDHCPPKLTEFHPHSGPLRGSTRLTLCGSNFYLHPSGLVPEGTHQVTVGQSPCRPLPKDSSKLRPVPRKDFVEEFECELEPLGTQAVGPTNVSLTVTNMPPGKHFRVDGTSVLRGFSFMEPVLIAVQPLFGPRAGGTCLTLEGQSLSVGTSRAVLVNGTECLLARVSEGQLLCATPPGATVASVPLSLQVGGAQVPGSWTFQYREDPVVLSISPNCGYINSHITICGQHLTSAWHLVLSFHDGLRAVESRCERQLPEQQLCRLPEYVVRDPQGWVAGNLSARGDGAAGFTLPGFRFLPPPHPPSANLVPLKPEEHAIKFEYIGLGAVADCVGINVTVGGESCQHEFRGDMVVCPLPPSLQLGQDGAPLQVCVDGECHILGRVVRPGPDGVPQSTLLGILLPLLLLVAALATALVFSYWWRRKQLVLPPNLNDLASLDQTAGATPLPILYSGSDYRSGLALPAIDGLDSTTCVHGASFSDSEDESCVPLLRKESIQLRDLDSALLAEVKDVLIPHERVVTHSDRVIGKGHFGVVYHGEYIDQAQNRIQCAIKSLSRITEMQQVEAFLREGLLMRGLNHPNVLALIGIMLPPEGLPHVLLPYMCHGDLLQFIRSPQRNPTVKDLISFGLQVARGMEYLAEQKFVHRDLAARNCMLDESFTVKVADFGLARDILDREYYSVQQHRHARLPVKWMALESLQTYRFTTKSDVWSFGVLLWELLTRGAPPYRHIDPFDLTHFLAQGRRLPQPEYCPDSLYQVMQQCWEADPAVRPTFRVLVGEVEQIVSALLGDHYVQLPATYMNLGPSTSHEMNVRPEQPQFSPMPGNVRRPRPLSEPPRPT
Sequence of Serine/threonine-protein kinase Chk1 (Homo sapiens) (O14757 whole entry): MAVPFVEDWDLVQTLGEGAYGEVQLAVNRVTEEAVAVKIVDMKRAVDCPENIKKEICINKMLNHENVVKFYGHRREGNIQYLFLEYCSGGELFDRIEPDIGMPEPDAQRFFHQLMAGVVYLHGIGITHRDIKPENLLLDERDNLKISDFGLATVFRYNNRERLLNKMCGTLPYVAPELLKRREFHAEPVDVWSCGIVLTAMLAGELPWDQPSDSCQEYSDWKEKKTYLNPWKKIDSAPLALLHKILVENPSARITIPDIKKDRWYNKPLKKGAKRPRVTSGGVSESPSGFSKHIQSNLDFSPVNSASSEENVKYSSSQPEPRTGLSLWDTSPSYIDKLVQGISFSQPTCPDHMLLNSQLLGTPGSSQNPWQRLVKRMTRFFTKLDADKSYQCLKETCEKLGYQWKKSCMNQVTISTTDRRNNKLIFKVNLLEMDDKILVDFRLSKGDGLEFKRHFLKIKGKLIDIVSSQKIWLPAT
Sequence of Ribosomal protein S6 kinase alpha-6 (Homo sapiens) (Q9UK32 whole entry): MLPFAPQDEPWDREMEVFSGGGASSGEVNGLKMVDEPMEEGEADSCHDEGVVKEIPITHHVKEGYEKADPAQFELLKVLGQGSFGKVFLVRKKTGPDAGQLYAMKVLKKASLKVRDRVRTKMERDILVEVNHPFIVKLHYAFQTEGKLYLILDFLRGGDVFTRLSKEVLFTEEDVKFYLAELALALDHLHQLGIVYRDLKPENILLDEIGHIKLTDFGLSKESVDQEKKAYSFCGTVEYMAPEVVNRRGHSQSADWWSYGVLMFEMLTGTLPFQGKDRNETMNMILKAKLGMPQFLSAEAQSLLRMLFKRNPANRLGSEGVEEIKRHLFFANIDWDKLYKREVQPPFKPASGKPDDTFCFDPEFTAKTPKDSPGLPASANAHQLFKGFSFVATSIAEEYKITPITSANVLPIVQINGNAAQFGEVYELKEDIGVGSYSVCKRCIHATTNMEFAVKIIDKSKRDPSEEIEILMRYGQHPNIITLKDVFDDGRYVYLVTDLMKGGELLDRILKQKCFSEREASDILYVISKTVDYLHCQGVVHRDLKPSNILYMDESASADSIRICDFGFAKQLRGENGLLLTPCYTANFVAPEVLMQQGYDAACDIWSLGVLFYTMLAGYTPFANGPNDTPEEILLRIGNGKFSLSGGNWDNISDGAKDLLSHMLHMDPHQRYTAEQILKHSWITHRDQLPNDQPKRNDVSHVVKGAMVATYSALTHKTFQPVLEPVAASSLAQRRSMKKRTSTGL

Take `COc1cc2nccc(Oc3ccc(NC(=O)C4(C(=O)Nc5ccc(F)cc5)CC4)cc3)c2cc1OC` [CABOZANTINIB]: in the data set on T47D [1], the result was Active.
Regarding `Cc1ccc(NC(=O)C2(C(=O)Nc3ccc(Nc4ncc(F)c(-c5cc(F)c6nc(C)n(C(C)C)c6c5)n4)cc3)CC2)cc1`, the inhibition in data set [2] turned out to be 69%; in data set [3] it was 22%; in data set [4], 54%; in data set [5], 58%; in data set [6], 0%; in [7], 73%. In addition, the inhibition was found to be 5% in [8]; 14% in [9]; 0% in data set [10]; 10% in [11]; 14% in data set [12]; 31% in data set [13]. For the same compound, the inhibition was found to be 0% in data set [14]; 70% in [15]; 35% in data set [16]; 28% in [19]; 22% in data set [20]. The outcome in the data set with T47D [17] and with SiHa was Active. The Activity entry in data set [18] and in data set [21] was “Non-Toxic” each time.
